Reference: ChEMBL document CHEMBL1144895, “Synthesis and anticonvulsant activity of novel bicyclic acidic amino acids” (J Med Chem, 2003)
Values belong to the compound of their own block, whether it stands above or below them.

Key:
[1] = tested on: Mus musculus; experiment: In vivo anticonvulsant activity determined as ip dose that blocked NMDA-induced clonic seizures induced in DBA/2 mice; type: functional
[2] = tested on: Mus musculus; experiment: In vivo anticonvulsant activity determined as ip dose that blocked NMDA-induced tonic seizures induced in DBA/2 mice after ip administration; type: functional
[3] = tested on: Mus musculus; experiment: In vivo anticonvulsant activity determined as ip dose that blocked clonic seizures induced by audiogenic stimuli in DBA/2 mice after pretreatment with D-serine; type: functional
How it was run: (§1)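 DBA/2 mice pretreated with D-serine (300 nmol/mouse, icv) 30 min […], then tested for audiogenic seizures (110 dB sound, clonic/tonic phases scored).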

[4] = tested on: Mus musculus; experiment: In vivo anticonvulsant activity determined as ip dose that blocked clonic seizures induced in DBA/2 mice by audiogenic stimuli; type: functional
How it was run: (§2)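 Male DBA/2 mice (6–12 g, 22–26 days old) given drug or vehicle ip (DMSO, pH 7.3–7.7 with phosphate buffer). After 45 min, a 110 dB sound for 60 s or until clonus; seizures scored (wild running, clonic, tonic, respiratory arrest).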

[5] = tested on: Mus musculus; experiment: In vivo anticonvulsant activity determined as ip dose that blocked tonic seizures induced by audiogenic stimuli in DBA/2 mice after pretreatment with D-serine; type: functional; how it was run: as §1
[6] = tested on: Mus musculus; experiment: In vivo anticonvulsant activity determined as ip dose that blocked tonic seizures induced in DBA/2 mice by audiogenic stimuli; type: functional; how it was run: as §2
[7] = tested on: Mus musculus; experiment: In vivo anticonvulsant activity determined as ip dose that blocked 3,5-DHPG induced clonic seizures induced in DBA/2 mice; type: functional
How it was run: (§3)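 DBA/2 mice (n = 10 per group) given agent ip at 10–100 μmol/kg 15 min before icv DHPG (1.5 μmol); seizure-related activity observed for 90 min.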

[8] = tested on: Mus musculus; experiment: In vivo anticonvulsant activity determined as ip dose that blocked 3,5-DHPG induced tonic seizures induced in DBA/2 mice after; type: functional; how it was run: as §3
[9] = target: Glutamate NMDA receptor; experiment: In vitro binding affinity for rat cortical membrane N-methyl-D-aspartate glutamate receptor determined using [3H]CPP as radioligand
[10] = tested on: Mus musculus; experiment: In vivo anticonvulsant activity determined as potency that blocked NMDA-induced clonic seizures induced in DBA/2 mice; type: functional
[11] = tested on: Mus musculus; experiment: In vivo anticonvulsant activity determined as potency that blocked NMDA-induced tonic seizures induced in DBA/2 mice; type: functional
[12] = tested on: Mus musculus; experiment: In vivo anticonvulsant activity determined as potency that blocked clonic seizures induced by audiogenic stimuli in DBA/2 mice after pretreatment with D-serine; type: functional; how it was run: as §1
[13] = tested on: Mus musculus; experiment: In vivo anticonvulsant activity determined as potency that blocked clonic seizures induced in DBA/2 mice by audiogenic stimuli; type: functional
[14] = tested on: Mus musculus; experiment: In vivo anticonvulsant activity determined as potency that blocked tonic seizures induced by audiogenic stimuli in DBA/2 mice after pretreatment with D-serine; type: functional; how it was run: as §1
[15] = tested on: Mus musculus; experiment: In vivo anticonvulsant activity determined as potency that blocked tonic seizures induced in DBA/2 mice by audiogenic stimuli; type: functional
[16] = target: T1, Metabotropic glutamate receptor 5 (Rattus norvegicus, UniProt P31424); experiment: Activity tested at cloned rat Metabotropic glutamate receptor 5 expressed in Chinese Hamster Ovary (CHO) cells; type: functional, cell-based
How it was run: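 Rat mGluR5a splice variant expressed in a CHO cell line. Compounds were tested for agonist and antagonist action at this receptor.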

[17] = target: T2, Metabotropic glutamate receptor 4 (Rattus norvegicus, UniProt P31423); experiment: Activity tested at cloned rat Metabotropic glutamate receptor 4 expressed in Chinese Hamster Ovary (CHO) cells; type: functional, cell-based
How it was run: (§4)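 Cloned rat mGluR1α, mGluR2, mGluR4a or mGluR5a stably expressed in CHO cell lines; cells maintained and tested by a previously described procedure.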

[18] = target: Metabotropic glutamate receptor 2 (Rattus norvegicus, UniProt P31421); experiment: Activity tested at cloned rat mGluR2 receptor expressed in Chinese Hamster Ovary (CHO) cells; type: functional, cell-based
How it was run: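 Rat mGluR2 stably expressed in CHO cells, with cells maintained and tested as described in an earlier report. Agonism was assessed directly. Antagonism was assessed against a response to 30 μM Glu, with test compound at 1 mM.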

[19] = tested on: Mus musculus; experiment: In vivo anticonvulsant activity determined as icv dose that blocked 3,5-DHPG induced clonic seizures induced in DBA/2 mice; type: functional; conditions: central
[20] = tested on: Mus musculus; experiment: In vivo anticonvulsant activity determined as icv dose that blocked 3,5-DHPG induced tonic seizures induced in DBA/2 mice after; type: functional; conditions: central
[21] = tested on: Mus musculus; experiment: In vivo anticonvulsant activity determined as icv dose that blocked NMDA-induced tonic seizures induced in DBA/2 mice after ip administration; type: functional
How it was run: (§5)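 DBA/2 mice, n = 10 per group, were dosed with drug in DMSO buffered to pH 7.3–7.7, then given icv NMDA: 18.7 nmol/mouse for tonic extension or 1.9 nmol/mouse for clonic seizures. ED50 by Litchfield–Wilcoxon, 95% confidence limits.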

[22] = tested on: Mus musculus; experiment: In vivo anticonvulsant activity determined as icv dose that blocked clonic seizures induced by audiogenic stimuli in DBA/2 mice after pretreatment with D-serine; type: functional; conditions: central
[23] = tested on: Mus musculus; experiment: In vivo anticonvulsant activity determined as icv dose that blocked clonic seizures induced in DBA/2 mice by audiogenic stimuli; type: functional; conditions: central
How it was run: (§6)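 Male DBA/2 mice (6–12 g, 22–26 days old) received icv drug or vehicle (10 μL, 1 mm anterior to bregma, 1 mm lateral, 3 mm depth) under light ether anaesthesia. Drug was dissolved in DMSO, pH 7.3–7.7 with phosphate buffer. 45 min later, 110 dB bell for 60 s; wild running, clonus, tonic extension scored.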

[24] = tested on: Mus musculus; experiment: In vivo anticonvulsant activity determined as icv dose that blocked tonic seizures induced by audiogenic stimuli in DBA/2 mice after pretreatment with D-serine; type: functional; conditions: central
[25] = tested on: Mus musculus; experiment: In vivo anticonvulsant activity determined as icv dose that blocked tonic seizures induced in DBA/2 mice by audiogenic stimuli; type: functional; conditions: central; how it was run: as §6
[26] = tested on: Mus musculus; experiment: In vivo anticonvulsant activity determined as icv dose that blocked NMDA-induced clonic seizures induced in DBA/2 mice; type: functional; conditions: central; how it was run: as §5
[27] = target: T3, Glutamate receptor ionotropic, AMPA (Rattus norvegicus, UniProt P19490+P19491+P19492+P19493); experiment: Binding affinity of compound was determined against Ionotropic glutamate receptor AMPA receptor, using radioligand [3H]- AMPA; type: protein-complex assay
[28] = target: Glutamate receptor ionotropic, kainate; experiment: In vitro binding affinity for rat cortical membrane KA receptor determined using [3H]KA as radioligand
[29] = target: T1, Metabotropic glutamate receptor 5; experiment: Inhibitory constant against cloned rat Metabotropic glutamate receptor 5 expressed in Chinese Hamster Ovary (CHO) cells; type: cell-based; how it was run: as §4
[30] = target: T2, Metabotropic glutamate receptor 4; experiment: Inhibitory constant against cloned rat Metabotropic glutamate receptor 4 expressed in Chinese Hamster Ovary (CHO) cells; type: cell-based; how it was run: as §4
[31] = tested on: Mus musculus; experiment: In vivo anticonvulsant activity determined as ip dose that blocked NMDA-induced tonic seizures induced in DBA/2 mice; type: functional
[32] = tested on: Mus musculus; experiment: In vivo anticonvulsant activity determined as ip dose that blocked 3,5-DHPG induced tonic seizures induced in DBA/2 mice; type: functional; how it was run: as §3
[33] = organism: Rattus norvegicus; experiment: Agonist activity tested in rat cortical slice model; type: functional
How it was run: (§7)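 Rat cortical slice model; compounds tested up to 1000 μM both as agonists and as antagonists. Antagonism measured against responses to NMDA (10 μM), AMPA (5 μM) or KA (5 μM), agonist applied for a further 90 s.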

[34] = organism: Rattus norvegicus; experiment: Antagonist activity tested in rat cortical slice model; type: functional; how it was run: as §7
[35] = target: Metabotropic glutamate receptor 1 (Rattus norvegicus, UniProt P23385); experiment: Inhibitory constant against cloned rat Metabotropic glutamate receptor 1 expressed in Chinese Hamster Ovary (CHO) cells; type: cell-based; how it was run: as §4
[36] = target: T3, Glutamate receptor ionotropic, AMPA; experiment: In vitro binding affinity for rat cortical membrane Ionotropic glutamate receptor AMPA determined using [3H]AMPA as radioligand
[37] = organism: Rattus norvegicus; experiment: Antagonist activity against responses induced by 10 uM NMDA tested in rat cortical slice model; type: functional
How it was run: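 Rat cortical slices; antagonism of responses induced by 10 μM NMDA, agonist applied for a further 90 s; IC50 derived.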

[38] = target: Metabotropic glutamate receptor 2 (Rattus norvegicus) (UniProt P31421); experiment: Activity tested at cloned rat mGluR2 receptor expressed in Chinese Hamster Ovary (CHO) cells at 1 mM concentration; type: functional, cell-based
How it was run: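 Cloned rat mGluR2 in CHO cells; test compound at 1 mM, also checked for inhibition of the response to 30 μM Glu.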

[39] = organism: Rattus norvegicus; experiment: Percent inhibition of the response induced by 5 uM of AMPA at a concentration of 1 mM in rat; type: functional

T2 sequence (P31423 whole entry): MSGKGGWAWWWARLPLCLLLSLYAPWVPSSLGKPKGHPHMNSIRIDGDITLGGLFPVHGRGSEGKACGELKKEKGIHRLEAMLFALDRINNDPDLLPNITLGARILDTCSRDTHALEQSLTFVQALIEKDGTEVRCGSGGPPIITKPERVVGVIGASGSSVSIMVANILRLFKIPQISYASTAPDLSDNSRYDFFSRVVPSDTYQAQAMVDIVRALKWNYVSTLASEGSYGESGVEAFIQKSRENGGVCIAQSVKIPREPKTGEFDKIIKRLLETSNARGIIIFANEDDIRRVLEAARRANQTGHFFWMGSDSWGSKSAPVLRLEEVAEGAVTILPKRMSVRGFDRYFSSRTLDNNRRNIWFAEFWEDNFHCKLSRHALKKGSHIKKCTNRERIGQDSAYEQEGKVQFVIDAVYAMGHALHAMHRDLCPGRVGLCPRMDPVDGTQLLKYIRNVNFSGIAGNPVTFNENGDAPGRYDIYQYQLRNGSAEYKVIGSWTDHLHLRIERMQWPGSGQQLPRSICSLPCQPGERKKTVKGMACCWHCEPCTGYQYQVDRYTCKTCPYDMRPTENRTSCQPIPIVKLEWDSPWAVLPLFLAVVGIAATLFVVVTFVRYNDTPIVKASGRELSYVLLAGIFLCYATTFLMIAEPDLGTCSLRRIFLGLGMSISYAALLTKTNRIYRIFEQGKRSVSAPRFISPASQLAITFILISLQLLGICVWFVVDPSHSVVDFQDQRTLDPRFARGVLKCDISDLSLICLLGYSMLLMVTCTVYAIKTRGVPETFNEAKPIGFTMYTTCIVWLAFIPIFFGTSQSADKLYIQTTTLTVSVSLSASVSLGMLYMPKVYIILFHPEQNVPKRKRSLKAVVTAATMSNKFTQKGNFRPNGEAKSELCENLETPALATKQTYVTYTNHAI
T1 sequence (P31424 whole entry, canonical isoform): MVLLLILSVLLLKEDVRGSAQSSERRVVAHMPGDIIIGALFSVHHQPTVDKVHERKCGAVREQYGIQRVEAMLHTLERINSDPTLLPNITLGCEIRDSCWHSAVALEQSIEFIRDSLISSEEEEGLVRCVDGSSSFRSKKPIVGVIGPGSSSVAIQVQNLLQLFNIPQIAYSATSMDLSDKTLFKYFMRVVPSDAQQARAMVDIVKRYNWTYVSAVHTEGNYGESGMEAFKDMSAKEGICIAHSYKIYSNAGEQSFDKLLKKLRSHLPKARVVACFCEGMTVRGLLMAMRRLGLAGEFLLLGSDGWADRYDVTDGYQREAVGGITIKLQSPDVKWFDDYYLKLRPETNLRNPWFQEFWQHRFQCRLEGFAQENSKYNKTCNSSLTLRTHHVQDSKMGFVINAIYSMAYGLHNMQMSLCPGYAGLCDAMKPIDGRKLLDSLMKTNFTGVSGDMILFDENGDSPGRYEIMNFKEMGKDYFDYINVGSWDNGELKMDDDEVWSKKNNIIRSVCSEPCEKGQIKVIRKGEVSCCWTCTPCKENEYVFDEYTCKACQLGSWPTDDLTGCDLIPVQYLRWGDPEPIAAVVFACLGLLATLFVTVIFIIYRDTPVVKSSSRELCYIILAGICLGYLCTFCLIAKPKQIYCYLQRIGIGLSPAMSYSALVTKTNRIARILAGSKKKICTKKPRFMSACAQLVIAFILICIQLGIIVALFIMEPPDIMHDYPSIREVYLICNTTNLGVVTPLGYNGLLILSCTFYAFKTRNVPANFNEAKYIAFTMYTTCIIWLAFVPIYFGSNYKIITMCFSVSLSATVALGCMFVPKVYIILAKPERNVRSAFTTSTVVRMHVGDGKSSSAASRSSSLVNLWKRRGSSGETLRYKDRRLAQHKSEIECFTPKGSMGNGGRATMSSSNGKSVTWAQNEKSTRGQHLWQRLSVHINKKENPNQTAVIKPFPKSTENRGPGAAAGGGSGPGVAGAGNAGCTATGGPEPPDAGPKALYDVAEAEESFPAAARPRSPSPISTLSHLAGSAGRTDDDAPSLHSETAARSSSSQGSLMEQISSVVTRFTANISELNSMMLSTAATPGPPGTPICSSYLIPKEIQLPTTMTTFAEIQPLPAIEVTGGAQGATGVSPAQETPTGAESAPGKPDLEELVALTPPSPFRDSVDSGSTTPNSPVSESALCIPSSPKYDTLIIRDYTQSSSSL
Chain of Metabotropic glutamate receptor 1 (P23385 whole entry): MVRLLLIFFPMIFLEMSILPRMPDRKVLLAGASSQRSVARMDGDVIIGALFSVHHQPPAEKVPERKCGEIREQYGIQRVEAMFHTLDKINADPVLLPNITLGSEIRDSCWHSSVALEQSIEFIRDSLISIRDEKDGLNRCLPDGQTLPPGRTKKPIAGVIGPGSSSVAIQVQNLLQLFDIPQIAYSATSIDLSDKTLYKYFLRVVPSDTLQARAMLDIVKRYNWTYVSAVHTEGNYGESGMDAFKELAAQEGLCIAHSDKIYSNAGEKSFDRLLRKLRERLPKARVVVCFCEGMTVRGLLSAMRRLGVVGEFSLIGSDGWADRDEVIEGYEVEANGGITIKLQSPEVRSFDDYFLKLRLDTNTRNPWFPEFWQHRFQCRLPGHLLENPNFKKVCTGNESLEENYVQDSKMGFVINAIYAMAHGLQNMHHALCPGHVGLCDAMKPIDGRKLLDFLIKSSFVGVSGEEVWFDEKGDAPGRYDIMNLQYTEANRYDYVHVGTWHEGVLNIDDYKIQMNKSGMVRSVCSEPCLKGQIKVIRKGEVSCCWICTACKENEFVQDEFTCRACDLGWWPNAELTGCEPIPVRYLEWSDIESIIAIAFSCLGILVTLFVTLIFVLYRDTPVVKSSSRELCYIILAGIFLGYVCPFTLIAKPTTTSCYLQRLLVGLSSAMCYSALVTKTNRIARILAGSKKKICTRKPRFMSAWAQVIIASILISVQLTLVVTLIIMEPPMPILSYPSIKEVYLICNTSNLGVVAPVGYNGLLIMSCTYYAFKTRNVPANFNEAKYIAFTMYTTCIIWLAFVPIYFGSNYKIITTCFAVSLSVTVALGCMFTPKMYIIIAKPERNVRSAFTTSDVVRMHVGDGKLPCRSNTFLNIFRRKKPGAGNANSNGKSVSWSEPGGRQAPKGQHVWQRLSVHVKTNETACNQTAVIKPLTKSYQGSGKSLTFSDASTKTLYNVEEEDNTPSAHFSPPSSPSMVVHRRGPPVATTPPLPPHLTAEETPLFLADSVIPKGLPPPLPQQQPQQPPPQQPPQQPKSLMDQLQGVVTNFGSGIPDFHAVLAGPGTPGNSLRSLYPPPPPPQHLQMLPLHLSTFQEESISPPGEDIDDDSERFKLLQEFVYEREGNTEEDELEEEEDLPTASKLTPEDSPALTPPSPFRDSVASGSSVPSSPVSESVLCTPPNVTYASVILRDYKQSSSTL
Chain of Metabotropic glutamate receptor 2 (P31421 whole entry): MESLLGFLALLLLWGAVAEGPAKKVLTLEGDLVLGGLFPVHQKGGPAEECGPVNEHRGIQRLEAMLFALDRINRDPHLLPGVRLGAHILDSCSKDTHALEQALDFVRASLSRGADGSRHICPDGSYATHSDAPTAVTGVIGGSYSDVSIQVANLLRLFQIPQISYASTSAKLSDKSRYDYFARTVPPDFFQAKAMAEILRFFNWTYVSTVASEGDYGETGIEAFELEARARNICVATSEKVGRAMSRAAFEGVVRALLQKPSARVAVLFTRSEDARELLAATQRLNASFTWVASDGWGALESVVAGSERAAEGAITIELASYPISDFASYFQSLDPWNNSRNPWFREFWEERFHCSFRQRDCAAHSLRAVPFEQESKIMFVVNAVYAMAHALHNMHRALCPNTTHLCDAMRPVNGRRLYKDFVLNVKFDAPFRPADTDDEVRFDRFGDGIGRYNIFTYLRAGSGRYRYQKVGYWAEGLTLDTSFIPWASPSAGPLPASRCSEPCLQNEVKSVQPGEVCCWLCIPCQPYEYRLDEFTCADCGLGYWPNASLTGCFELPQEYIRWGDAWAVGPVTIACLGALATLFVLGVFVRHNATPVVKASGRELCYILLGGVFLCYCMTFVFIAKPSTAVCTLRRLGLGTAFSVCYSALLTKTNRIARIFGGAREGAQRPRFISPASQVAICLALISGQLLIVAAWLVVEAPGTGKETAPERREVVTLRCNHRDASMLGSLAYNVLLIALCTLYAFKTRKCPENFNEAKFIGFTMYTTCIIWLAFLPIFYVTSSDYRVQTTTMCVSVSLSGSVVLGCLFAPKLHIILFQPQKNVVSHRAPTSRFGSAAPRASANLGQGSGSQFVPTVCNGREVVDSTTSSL
Chain of Metabotropic glutamate receptor 2 (Rattus norvegicus) (P31421 19-872 limits assumed): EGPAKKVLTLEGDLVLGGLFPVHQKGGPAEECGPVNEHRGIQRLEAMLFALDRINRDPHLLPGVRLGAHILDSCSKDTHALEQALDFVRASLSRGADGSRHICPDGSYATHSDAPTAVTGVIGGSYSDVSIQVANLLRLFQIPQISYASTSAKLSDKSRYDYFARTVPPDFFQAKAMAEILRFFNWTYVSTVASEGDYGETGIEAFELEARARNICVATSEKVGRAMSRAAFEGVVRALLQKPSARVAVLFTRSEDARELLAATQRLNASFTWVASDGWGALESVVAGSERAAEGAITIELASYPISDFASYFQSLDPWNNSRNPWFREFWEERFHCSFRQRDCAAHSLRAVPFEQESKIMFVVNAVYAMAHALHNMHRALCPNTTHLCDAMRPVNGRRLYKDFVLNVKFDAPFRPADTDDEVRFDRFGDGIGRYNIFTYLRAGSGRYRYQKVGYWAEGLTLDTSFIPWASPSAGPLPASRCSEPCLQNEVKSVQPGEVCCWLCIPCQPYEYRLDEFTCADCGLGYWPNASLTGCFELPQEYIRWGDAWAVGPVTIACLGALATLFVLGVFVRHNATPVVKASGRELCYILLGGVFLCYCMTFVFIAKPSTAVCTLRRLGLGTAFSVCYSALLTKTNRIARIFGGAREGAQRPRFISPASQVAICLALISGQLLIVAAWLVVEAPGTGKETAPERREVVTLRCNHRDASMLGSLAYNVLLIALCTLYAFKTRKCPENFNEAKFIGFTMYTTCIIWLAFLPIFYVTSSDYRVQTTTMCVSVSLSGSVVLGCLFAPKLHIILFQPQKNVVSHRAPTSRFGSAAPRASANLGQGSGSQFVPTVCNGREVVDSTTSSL

IC50 [9]: 0.04 µM
Compound: O=C(O)[C@H]1CN(C/C=C/P(=O)(O)O)CCN1 [MIDAFOTEL]
ED50 [1]: 17 µmol/kg
ED50 [2]: 11 µmol/kg
ED50 [3]: 2.5 µmol/kg
ED50 [4]: 1.8 µmol/kg
ED50 [5]: 1.2 µmol/kg
ED50 [6]: 0.79 µmol/kg
ED50 [7]: 8.6 µmol/kg
ED50 [8]: 6.8 µmol/kg

Compound: O=C1NC(=O)C(c2ccccc2)(c2ccccc2)N1 [PHENYTOIN]
ED50 [10]: 31 µmol/kg
ED50 [11]: 2.2 µmol/kg
ED50 [12]: 11 µmol/kg
ED50 [13]: 9.1 µmol/kg
ED50 [14]: 8.7 µmol/kg
ED50 [15]: 7.3 µmol/kg

Compound: N[C@@]1(C(=O)O)CC[C@@H](C(=O)O)C1 (racemic)
EC50 [16]: 23 µM
EC50 [17]: 800 µM
EC50 [18]: 2 µM

Compound: CC(C)OC(=O)Nc1cccc(Cl)c1 [CHLORPROPHAM]
ED50 [19]: 8.7 µmol/kg
ED50 [20]: 6.9 µmol/kg
ED50 [21]: 22 µmol/kg
ED50 [22]: 5.2 µmol/kg
ED50 [23]: 5.6 µmol/kg
ED50 [24]: 2.8 µmol/kg
ED50 [25]: 2.6 µmol/kg
ED50 [26]: 41 µmol/kg

IC50 [27]: > 100 µM
IC50 [28]: > 100 µM
Ki [29]: 440 µM
Ki [30]: > 1000 µM
EC50 [17]: > 1000 µM
EC50 [33]: > 1000 µM
IC50 [34]: > 1000 µM
EC50 [18]: 16 µM
IC50 [9]: > 100 µM
Ki [35]: 27 µM
Compound: N[C@]1(C(=O)O)C[C@@H]2ON=C(C(=O)O)[C@@H]2C1 (racemic)
ED50 [31]: 91 µmol/kg
ED50 [3]: 41 µmol/kg
ED50 [4]: 42 µmol/kg
ED50 [5]: 24 µmol/kg
ED50 [6]: 25 µmol/kg
ED50 [32]: 84 µmol/kg

Compound: NC(=O)OCC(COC(N)=O)c1ccccc1 [FELBAMATE]
ED50 [10]: 122 µmol/kg
ED50 [11]: 51 µmol/kg
ED50 [12]: 674 µmol/kg
ED50 [13]: 204 µmol/kg
ED50 [14]: 328 µmol/kg
ED50 [15]: 97 µmol/kg

Compound: O=C(O)c1cc(O)c2c(Cl)cc(Cl)cc2n1
ED50 [19]: 14 µmol/kg
ED50 [20]: 11 µmol/kg
ED50 [21]: 22 µmol/kg
ED50 [22]: 12 µmol/kg
ED50 [23]: 2.4 µmol/kg
ED50 [24]: 8.5 µmol/kg
ED50 [25]: 2.2 µmol/kg
ED50 [26]: 26 µmol/kg

Compound: N[C@@H](CCCP(=O)(O)O)C(=O)O
IC50 [9]: 29 µM

Compound: N[C@H](CCCP(=O)(O)O)C(=O)O
IC50 [9]: 0.88 µM

Compound: CCCC(CCC)C(=O)O [VALPROIC ACID]
ED50 [10]: 878 µmol/kg
ED50 [11]: 498 µmol/kg
ED50 [12]: 275 µmol/kg
ED50 [13]: 258 µmol/kg
ED50 [14]: 205 µmol/kg
ED50 [15]: 187 µmol/kg

IC50 [36]: > 100 µM
IC50 [28]: > 100 µM
Ki [29]: 640 µM
Ki [30]: > 1000 µM
EC50 [17]: > 1000 µM
EC50 [33]: > 1000 µM
IC50 [37]: 14 µM
Activation [38]: 36%
IC50 [9]: 0.49 µM
Ki [35]: 94 µM
Compound: N[C@@]1(C(=O)O)C[C@@H]2ON=C(C(=O)O)[C@@H]2C1 (racemic)
ED50 [1]: 54 µmol/kg
ED50 [2]: 39 µmol/kg
ED50 [3]: 33 µmol/kg
ED50 [4]: 28 µmol/kg
ED50 [5]: 27 µmol/kg
ED50 [6]: 22 µmol/kg
ED50 [7]: 70 µmol/kg
ED50 [8]: 45 µmol/kg
Inhibition [39]: 32%
